# Screens as filed in PubChem BioAssay.
# TAAR1 antagonist – antagonists of human TAAR1. Q96RJ0. CHO RD-HGA16 TAAR1, Fluo-8 calcium fluorescence, antagonist. inhibition, % at 3 µM. 360,000 compounds, 1.5% hits. AID 624466;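 active = inhibition above a per-plate cutoff, the mean inhibition of test compounds on that plate plus 3 SD, cut at about 49% in these data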
#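 Test system – hTAAR1-expressing CHO RD-HGA16 cells, Gα16-coupled · Reagent – β-PEA at EC80 concentration, post-compound challenge · Compound dosing – 3 µM, single point · Timing – 140 s kinetic read after compound, 140 s after agonist · Detection – Fluo-8 intracellular calcium dye fluorescence, real-time kinetic reads · Control set – DMSO and EC80 PEA controls · Repeats – n of 1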
# GPR7 antag – antagonists of human GPR7 (neuropeptides B/W receptor 1); AID 1861; inhibition, % at 4.4 µM; GPR7-expressing cells, fluorescence antagonist assay; 290,000 compounds, 1.1% hits; in the data active = inhibition above about 16%, passing the limit was not always enough;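 note: cells stimulated with the agonist NPW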
# Target sequence (P48145 whole entry, looked up): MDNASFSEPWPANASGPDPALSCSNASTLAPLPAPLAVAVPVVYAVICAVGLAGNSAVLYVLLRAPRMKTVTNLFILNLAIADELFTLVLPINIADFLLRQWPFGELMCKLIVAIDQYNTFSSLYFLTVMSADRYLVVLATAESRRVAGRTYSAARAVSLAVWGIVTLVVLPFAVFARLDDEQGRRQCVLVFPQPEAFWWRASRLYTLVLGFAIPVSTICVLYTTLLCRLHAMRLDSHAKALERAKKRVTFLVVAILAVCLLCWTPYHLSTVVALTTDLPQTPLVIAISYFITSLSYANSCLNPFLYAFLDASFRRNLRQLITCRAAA
# TAAR1 agonist – agonists of human TAAR1. Q96RJ0. CHO RD-HGA16 TAAR1, Fluo-8 calcium fluorescence; vehicle wells 0%, saturating PEA agonist 100%. activation, % at 3 µM. 360,000 compounds, 0.99% hits. AID 624467;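 active = activation above the mean activation of all test compounds in the run plus 3 SD, cut at about 38% in these data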
#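 Test system: RD-HGA16 (CHO) cells co-expressing Gα16 and hTAAR1 / Benchmarks: DMSO vehicle as 0%, PEA at EC100 as 100% / Repeats: no replicates (n 1) / Measure: % activation from peak over basal fluorescence ratio, DMSO-to-PEA scaled / Timing: 17-24 h plating, Fluo-8 75 min 37 °C, 30 min RT / Technique: kinetic Fluo-8 calcium fluorescence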
# OX1R antag-1 – antagonists of human orexin 1 receptor (OX1R). O43613. OX1R-expressing cells, FRET antagonist read-out. inhibition, % at 6.6 µM. 330,000 compounds, 1.8% hits. AID 485270; in the data active = inhibition mostly above about 38%, no sharp cut-off; inactive = mostly below about 40%
# CHO parental Ca – counter-screen: ATP calcium response change in parental CHO cells; 330,000 compounds, 0.63% hits; inhibition, % at 5.6 µM; AID 463079; parental CHO-K1, ATP-induced calcium, Fluo-8 fluorescence;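 active = inhibition above that plate's mean sample inhibition plus 3 SD, cut at about 26% in these data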
#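 Material: Parental CHO cells | Reagent: ATP | Compound dosing: Single nominal dose of 5.6 µM per compound | Detection: Intracellular calcium via Fluo-8 no-wash fluorescent dye | Read-out: % inhibition of ATP-induced calcium mobilization | Benchmarks: Low control ATP plus DMSO, high control DMSO only | Replicates: Singlicate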
# OX1R antag-2 – blocks the human orexin 1 receptor; 330,000 compounds, 0.43% hits; inhibition, % at 5 µM; CHO/OX1R cells, Fluo-8 calcium fluorescence, orexin A; AID 434989; O43613;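 active = inhibition above its plate's threshold, mean inhibition of all tested compounds on the plate plus 3 SD, cut at about 37% in these data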
# A number is an active result; - = inactive; . = no result shown. Rows were chosen to be rich in hits. Some 4.6% of all compounds tested hit in one or more screens of this group.
SMILES,TAAR1 antagonist,GPR7 antag,TAAR1 agonist,OX1R antag-1,CHO parental Ca,OX1R antag-2
O=c1[nH]c2ccccc2[nH]c1=O,-,-,-,-,-,-
CC(C)CN(C(=O)COC(=O)c1ccc([N+](=O)[O-])o1)C1CCS(=O)(=O)C1 (centres undefined),-,-,-,74.7,-,-
COc1ccc(S(=O)(=O)n2ccc(-c3ccc(OCCN(C)c4ccccn4)cc3)n2)cc1,-,20.7,-,-,-,-
CCN=C1NC(CCc2ccccc2)C(C(=O)OC)=C(C)N1Cc1ccccc1C(F)(F)F (centres undefined),-,.,-,.,.,.
Cc1ccc(NC(=O)c2cnc(N3CCN(c4ccccn4)CC3)c3ccccc23)c(Br)c1,72.4,25.6,-,-,-,-
CCOC(=O)c1cnc(SCC(=O)Nc2cc(OC)ccc2OC)nc1N,-,-,-,-,34,-
CCc1nc(Nc2ccc(OC)c(OC)c2)c2nnn(Cc3ccccc3Cl)c2n1,-,-,-,-,30,-
CN(C)CCCNC(=O)C[C@H]1C[C@H](C(=O)N2CCOCC2)[C@@]2(CCC3CCCC3)c3[nH]c4cc(CCC(=O)N(C)C)ccc4c3CCN2C1=O,-,.,-,-,-,-
COc1ccc(NC(=O)c2ccc(NC(=O)CCS(=O)(=O)c3cccs3)cc2)cc1,53.0,-,-,-,-,-
O=C(CCc1ccccc1)NC1(Cc2ccccc2)CCN(CCCc2ccccc2)C1=O (centres undefined),55,.,-,-,-,-
CCN=C1SC(C(=O)Nc2cccc(C)c2)CC(=O)N1CC (centres undefined),63,-,-,-,-,-
O=C(O)c1cc([N+](=O)[O-])ccc1NCCCc1ccccc1,-,.,-,-,-,-
COc1cc(CNC(=O)c2cc(-c3cc(F)ccc3OCC3CCCO3)n[nH]2)cc(OC)c1 (centres undefined),52.7,.,-,.,.,.
Cc1cc(C(=O)NC2CCCc3c2cnn3-c2ccc(C)c(C)c2)n(C)n1 (centres undefined),-,-,-,-,45,-
Cc1ccc(C2c3[nH]c4ccccc4c3C[C@H]3C(=O)N(c4ccccc4C(=O)N4CCC(C(=O)O)CC4)C(=O)N23)cc1 (some centres undefined),-,-,-,-,-,-
C/C(=N\NC(=O)c1ccc(O)cc1)c1cccc(NC(=O)c2ccccc2C)c1,-,-,-,-,-,-
Cc1ccc(S(=O)(=O)N2CCCCC2)cc1NC(=O)COC(=O)c1ccc(O)cc1,-,-,-,-,-,-
Cc1ccc(Nc2ccc3nonc3c2[N+](=O)[O-])cc1,-,-,-,64,-,-
Cc1cc2oc(=O)cc(CN3CCN(Cc4ccc5c(c4)OCO5)CC3)c2cc1C,-,-,-,-,100,-
CSc1ccccc1NC(=O)CN(C)C(=O)c1ccc(-n2cccn2)cc1,-,.,-,-,-,-
O=C(c1cccc(S(=O)(=O)N2CCCC2)c1)c1nnc(-c2ccncc2)o1,-,-,-,43.0,-,-
COc1cc(/C=C(/C#N)C(=O)Nc2ccccc2)c(Br)cc1OCc1ccc(C(=O)O)cc1,-,-,-,-,59,65
Cc1nc(Nc2ccc(C(=O)O)cc2)nc(Nc2ccc(C(=O)O)cc2)c1[N+](=O)[O-],-,-,-,42,-,-
O=C(COC(=O)CCC(=O)c1cccs1)NCCc1ccccc1,-,.,-,-,-,-
O=C(c1ccc([N+](=O)[O-])s1)N1CCN(c2ccccn2)CC1,-,-,-,46,-,-
SMILES,TAAR1 antagonist,GPR7 antag,TAAR1 agonist,OX1R antag-1,CHO parental Ca,OX1R antag-2
Cn1cccc1/C=N/NC(=O)c1sc2ccccc2c1Cl,-,-,-,74,-,-
CCN(C)C1CN(Cc2cn(Cc3cccc(Cl)c3)nn2)S(=O)(=O)C1 (centres undefined),-,.,-,.,.,.
CN1CCN(C(=O)c2cccc(S(=O)(=O)N3CCCC3)c2)CC1,-,.,-,-,-,-
CCOC(=O)c1c(C)n(C)c2ccc(OC(=O)c3ccoc3)cc12,-,16,-,-,-,-
O=C(c1ccccc1)N1CCC2CCN(CCc3ccccc3)CC21 (centres undefined),-,.,-,.,.,.
CCOC(=O)[C@]12CCC=C1N(Cc1ccc(Cl)cc1Cl)C(=O)[C@H](CC(=O)NCc1cccc(C(F)(F)F)c1)C2,-,.,-,.,.,.
CC(=O)Nc1ccc(S(=O)(=O)N(C)c2ccc(OCC(=O)NCCc3ccccc3F)cc2)cc1,-,.,-,.,.,.
